Source: ChEMBL document CHEMBL1140915, “Second-generation highly potent and selective inhibitors of the hepatitis C virus NS3 serine protease” (J Med Chem, 2009)

How the values were obtained:
[1] = Inhibition of HCV NS3 protease in absence of human serum; parameters: species or system Hepacivirus hominis
Outline: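 Continuous enzymatic assay using NS4A-tethered single-chain HCV NS3 serine protease, without human serum. Ki* is the equilibrium constant, which includes the reversible covalent ketone–serine bond. Compounds were tested as P1 diastereomer mixtures (2:1 to 1:2) that equilibrate rapidly under assay conditions.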

Hepatitis C virus = assay: Antiviral activity against HCV assessed as inhibition of virus replication by cell based assay in absence of human serum; type: functional, Hepacivirus hominis
Outline: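 Replicon-based cellular assay run without human serum. EC90 is the concentration that inhibits replicon replication by 90%. Compounds were tested as rapidly equilibrating P1 diastereomer mixtures.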

[2] = Selectivity for HCV NS3 protease over human neutrophil elastase
Outline: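 Compounds were also assayed against human neutrophil elastase. Selectivity is expressed as the HNE/HCV ratio of the two enzyme potencies.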

[3] = AUC in rat at 10 mg/kg, po administered with 20% HPBCD; type: ADME, organism-based; parameters: dose 10 mg/kg, route oral; settings: plasma
[4] = AUC in monkey at 3 mg/kg, po administered with 0.4% hydroxypropyl methylcellulose; type: ADME, organism-based, Macaca mulatta; parameters: dose 3 mg/kg, route oral; settings: rhesus monkey, in vivo
[5] = AUC in dog at 3 mg/kg, po administered with 0.4% hydroxypropyl methylcellulose; type: ADME, organism-based, Canis lupus familiaris; parameters: dose 3 mg/kg, route oral; settings: in vivo
[6] = AUC in rat at 3 mg/kg, iv administered with 0.4% hydroxypropyl methylcellulose; type: ADME, organism-based; parameters: dose 3 mg/kg, route intravenous; settings: in vivo
[7] = AUC in monkey at 1 mg/kg, iv administered with 0.4% hydroxypropyl methylcellulose; type: ADME, organism-based, Macaca mulatta; parameters: dose 1 mg/kg, route intravenous; settings: rhesus monkey, in vivo
[8] = AUC in dog at 2 mg/kg, iv administered with 0.4% hydroxypropyl methylcellulose; type: ADME, organism-based, Canis lupus familiaris; parameters: dose 2 mg/kg, route intravenous; settings: in vivo
[9] = Half life in rat at 3 mg/kg, iv administered with 0.4% hydroxypropyl methylcellulose; type: ADME, organism-based; parameters: dose 3 mg/kg, route intravenous; settings: in vivo
[10] = Half life in monkey at 1 mg/kg, iv administered with 0.4% hydroxypropyl methylcellulose; type: ADME, organism-based, Macaca mulatta; parameters: dose 1 mg/kg, route intravenous; settings: rhesus monkey, in vivo
[11] = Half life in dog at 2 mg/kg, iv administered with 0.4% hydroxypropyl methylcellulose; type: ADME, organism-based, Canis lupus familiaris; parameters: dose 2 mg/kg, route intravenous; settings: in vivo
[12] = Bioavailability in rat at 10 mg/kg, po administered with 0.4% hydroxypropyl methylcellulose; type: ADME, organism-based; settings: in vivo
[13] = Bioavailability in monkey at 3 mg/kg, po administered with 0.4% hydroxypropyl methylcellulose; type: ADME, organism-based, Macaca mulatta; settings: rhesus monkey, in vivo
[14] = Bioavailability in dog at 3 mg/kg, po administered with 0.4% hydroxypropyl methylcellulose; type: ADME, organism-based, Canis lupus familiaris; settings: in vivo
[15] = Drug level in rat liver after 6 hrs; type: ADME, tissue-based; settings: read-out: Drug uptake
Outline: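 In rat, compound level in liver was measured 6 h after dosing in 0.4% MC and reported as ng/g tissue.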

[16] = AUC in rat at 10 mg/kg, po administered with 0.4% hydroxypropyl methyl cellulose; type: ADME, organism-based; parameters: dose 10 mg/kg, route oral; settings: in vivo

Ki [1] [nM]	EC90 (Hepatitis C virus) [nM]	Ratio [2]	AUC [3] [µM·h]	SMILES	further results
8	150	69000	0.44	C=CCNC(=O)C(=O)C(CCCC)NC(=O)[C@@H]1[C@@H]2[C@H](CN1C(=O)[C@@H](NC(=O)N[C@@H](CN1C(=O)CCCC1=O)C(C)(C)C)C(C)(C)C)C2(C)C (some centres undefined)	
4	150	4300		C=CCNC(=O)C(=O)C(CCCC)NC(=O)[C@@H]1[C@@H]2[C@H](CN1C(=O)[C@@H](NC(=O)NC(CN1C(=O)CCNC1=O)C(C)(C)C)C(C)(C)C)C2(C)C (single isomer, unassigned)	
8	60	1600		C=CCNC(=O)C(=O)C(CCCC)NC(=O)[C@@H]1[C@@H]2[C@H](CN1C(=O)[C@@H](NC(=O)NC(CN1C(=O)N(C)C(C)(C)C1=O)C(C)(C)C)C(C)(C)C)C2(C)C (single isomer, unassigned)	
4	40	9300	1.58	C=CCNC(=O)C(=O)C(CCCC)NC(=O)[C@@H]1[C@@H]2[C@H](CN1C(=O)[C@@H](NC(=O)NC(CN1C(=O)CC(C)(C)CC1=O)C(C)(C)C)C(C)(C)C)C2(C)C (single isomer, unassigned)	
8	1000	1200		C=CCNC(=O)C(=O)C(CCCC)NC(=O)[C@@H]1[C@@H]2[C@H](CN1C(=O)[C@@H](NC(=O)NC(CN1C(=O)CNC1=O)C(C)(C)C)C(C)(C)C)C2(C)C (single isomer, unassigned)	
7	60	1400		C=CCNC(=O)C(=O)C(CCCC)NC(=O)[C@@H]1[C@@H]2[C@H](CN1C(=O)[C@@H](NC(=O)NC(CN1C(=O)CCN(C)C1=O)C(C)(C)C)C(C)(C)C)C2(C)C (single isomer, unassigned)	
6	40	9500	0.36	C=CCNC(=O)C(=O)C(CCCC)NC(=O)[C@@H]1[C@@H]2[C@H](CN1C(=O)[C@@H](NC(=O)NC(CN1C(=O)CN(C)CC1=O)C(C)(C)C)C(C)(C)C)C2(C)C (single isomer, unassigned)	
4	40	1600		C=CCNC(=O)C(=O)C(CCC)NC(=O)[C@@H]1[C@@H]2[C@H](CN1C(=O)[C@@H](NC(=O)NC(CN1C(=O)CC(C)(C)CC1=O)C(C)(C)C)C(C)(C)C)C2(C)C (single isomer, unassigned)	

Further lines, the molecule ahead of its results:

SMILES	Ki [1] [nM]	EC90 (Hepatitis C virus) [nM]	Ratio [2]	AUC [3] [µM·h]	further results
C=CCNC(=O)C(=O)C(CC1CC1)NC(=O)[C@@H]1[C@@H]2[C@H](CN1C(=O)[C@@H](NC(=O)NC(CN1C(=O)CC(C)(C)CC1=O)C(C)(C)C)C(C)(C)C)C2(C)C (single isomer, unassigned)	4	30	7100	1.2	AUC [4]: 0.1 µM·h; AUC [5]: 1.2 µM·h; AUC [6]: 1.6 µM·h; AUC [7]: 0.7 µM·h; AUC [8]: 2.2 µM·h; half-life [9]: 7.4 h; half-life [10]: 2.3 h; half-life [11]: 2.7 h; bioavailability [12]: 22%; bioavailability [13]: 4%; bioavailability [14]: 35%; concentration at 6 h [15]: 1800 ng/g; AUC [16]: 0.9 µM·h
C=CCNC(=O)C(=O)C(CCCC)NC(=O)[C@@H]1[C@@H]2[C@H](CN1C(=O)C(NC(=O)NC(CN1C(=O)CC(C)(C)CC1=O)C(C)(C)C)C1Cc3ccccc3C1)C2(C)C (single isomer, unassigned)	4	100	1800		
C#CCCC(NC(=O)[C@@H]1[C@@H]2[C@H](CN1C(=O)[C@@H](NC(=O)NC(CN1C(=O)CC(C)(C)CC1=O)C(C)(C)C)C(C)(C)C)C2(C)C)C(=O)C(=O)NCC=C (single isomer, unassigned)	2	40	230		
C=CCNC(=O)C(=O)C(CCCC)NC(=O)[C@@H]1[C@@H]2[C@H](CN1C(=O)[C@@H](NC(=O)NC(CN1C(=O)CC(C)(C)CC1=O)C(C)(C)C)C1CCCCC1)C2(C)C (single isomer, unassigned)	2	45	2400	0.45	
C=CCNC(=O)C(=O)C(CCC1CC1)NC(=O)[C@@H]1[C@@H]2[C@H](CN1C(=O)[C@@H](NC(=O)NC(CN1C(=O)CC(C)(C)CC1=O)C(C)(C)C)C(C)(C)C)C2(C)C (single isomer, unassigned)	7	30	11000	0.5	
CCCCC(NC(=O)[C@@H]1[C@@H]2[C@H](CN1C(=O)[C@@H](NC(=O)NC(CN1C(=O)CC(C)(C)CC1=O)C(C)(C)C)C(C)(C)C)C2(C)C)C(=O)C(=O)NCc1cccs1 (single isomer, unassigned)	12	100	900		
CCCCC(NC(=O)[C@@H]1[C@@H]2[C@H](CN1C(=O)[C@@H](NC(=O)NC(CN1C(=O)CC(C)(C)CC1=O)C(C)(C)C)C(C)(C)C)C2(C)C)C(=O)C(=O)NCCC (single isomer, unassigned)	21	80	910		
CCCCC(NC(=O)[C@@H]1[C@@H]2[C@H](CN1C(=O)[C@@H](NC(=O)NC(CN1C(=O)CC(C)(C)CC1=O)C(C)(C)C)C(C)(C)C)C2(C)C)C(=O)C(=O)NCC (single isomer, unassigned)	13	70	8200		
C=CCNC(=O)C(=O)C(CCCC)NC(=O)[C@@H]1[C@@H]2[C@H](CN1C(=O)C(NC(=O)NC(CN1C(=O)CC(C)(C)CC1=O)C(C)(C)C)C1(C)Cc3ccccc3C1)C2(C)C (single isomer, unassigned)	32	80	220		
C=CCNC(=O)C(=O)C(CCCC)NC(=O)[C@@H]1[C@@H]2[C@H](CN1C(=O)C(NC(=O)NC(CN1C(=O)CC(C)(C)CC1=O)C(C)(C)C)C1(C)CCCCC1)C2(C)C (single isomer, unassigned)	4	45	1000		
C=CCNC(=O)C(=O)C(CCCC)NC(=O)[C@@H]1[C@@H]2[C@H](CN1C(=O)[C@@H](NC(=O)NC(CN1C(=O)CN(c3ccccc3)CC1=O)C(C)(C)C)C(C)(C)C)C2(C)C (single isomer, unassigned)	12	100	90		
CC(C)(C)NC(=O)N[C@H](C(=O)N1C[C@H]2[C@@H]([C@H]1C(=O)NC(CC1CCC1)C(=O)C(N)=O)C2(C)C)C(C)(C)C (some centres undefined) [BOCEPREVIR]	14	350			bioavailability [13]: 4%
